{"source": "paper PMC3832945", "about": "(Molecular pharmaceutics, 2013)", "key": {"[1]": {"test": "Metabolism in intestinal segments", "assay_type": "in vitro ADME, mouse", "details": "wild-type mice, 0.8 mM, 5 min, 37 °C", "how_it_was_run": "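Wild-type intestinal pieces, 1 cm, opened longitudinally to expose the lumen. Incubated in PBS pH 7.4 with 0.8 mM test compound, 5 min, 37 °C, then iced and stopped with 10% TFA. Spun 12 000g, 5 min. Supernatant on reversed-phase C18 HPLC, UV 210 nm, 15–30% acetonitrile (0.1% TFA) gradient over 30 min. Parent and fragments identified with standards.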"}, "[2]": {"test": "Exposure in portal vein during jejunal perfusion", "assay_type": "in vivo, mouse", "details": "90 min jejunal perfusion of 0.1 μM [3H-Phe]fMet-Leu-Phe, wild-type mice", "how_it_was_run": "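Wild-type jejunal single-pass perfusion with 2 μCi/ml (0.1 μM) [3H-Phe]-labelled tripeptide; portal venous blood drawn at 80–90 min. Intact tripeptide and [3H-Phe] measured by HPLC with radiochemical detection: isocratic 30% acetonitrile plus 0.1% TFA, 1.0 mL/min, ambient. Peaks assigned with radiolabelled standards.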"}, "[3]": {"test": "Hydrolysis kinetics in jejunal homogenates", "assay_type": "in vitro ADME, mouse", "details": "0.4–100 μM, 1 min, 37 °C", "how_it_was_run": "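Jejunal mucosa scraped from wild-type or PepT1 knockout mice and homogenised in ice-cold PBS for 2 min. Spun at 12 000g for 15 min; supernatant protein at 0.5 mg/mL. Incubated with [3H-Phe]-labelled test compound at 0.4–100 μM, 1 min, 37 °C. Stopped with 10% TFA, HPLC with radiochemical detection. Rate from parent loss; Vmax and Km fitted; n = 4, mean ± SE.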"}, "PepT1 [4]": {"test_system": "PepT1", "test": "Regional intestinal permeability", "assay_type": "in vivo, mouse", "details": "colon, 0.1 μM", "how_it_was_run": "(§1)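 Each region perfused separately in situ in fasted, pentobarbital-anaesthetised (40–60 mg/kg ip) wild-type and PepT1 knockout mice at 31 °C. Perfusate: 135 mM NaCl, 5 mM KCl, 10 mM MES pH 6.5, [14C]inulin, 2 μCi/ml (0.1 μM) labelled compound, 100 mM Phe, 0.1 mL/min. Outflow sampled every 10 min for 90 min and counted. Inulin-corrected steady-state Peff from parallel-tube model; n = 6.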"}, "PepT1 [5]": {"biological_target": "T1, PepT1 (Mus musculus, UniProt Q9JIP7)", "T1 sequence (Q9JIP7 1-709)": "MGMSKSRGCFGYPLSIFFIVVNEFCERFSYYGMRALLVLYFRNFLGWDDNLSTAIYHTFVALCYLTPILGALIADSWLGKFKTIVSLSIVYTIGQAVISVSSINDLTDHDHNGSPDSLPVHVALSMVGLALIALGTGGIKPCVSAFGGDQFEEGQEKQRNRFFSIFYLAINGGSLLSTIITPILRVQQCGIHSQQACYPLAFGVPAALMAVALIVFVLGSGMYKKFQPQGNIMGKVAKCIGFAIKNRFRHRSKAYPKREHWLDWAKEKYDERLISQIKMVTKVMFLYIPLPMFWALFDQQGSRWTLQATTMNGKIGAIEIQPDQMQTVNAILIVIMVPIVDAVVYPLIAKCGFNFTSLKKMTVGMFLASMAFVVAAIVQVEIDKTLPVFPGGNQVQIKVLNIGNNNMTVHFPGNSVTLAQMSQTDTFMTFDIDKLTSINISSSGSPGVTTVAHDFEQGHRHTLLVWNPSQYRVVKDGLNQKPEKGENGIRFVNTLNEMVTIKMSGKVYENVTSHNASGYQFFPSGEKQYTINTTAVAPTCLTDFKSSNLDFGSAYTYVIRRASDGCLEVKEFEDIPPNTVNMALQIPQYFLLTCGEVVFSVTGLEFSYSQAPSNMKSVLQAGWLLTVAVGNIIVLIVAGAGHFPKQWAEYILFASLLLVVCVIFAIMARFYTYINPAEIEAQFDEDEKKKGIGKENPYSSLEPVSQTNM", "test": "Regional intestinal permeability", "assay_type": "in vivo", "how_it_was_run": "as §1"}, "[6]": {"test_system": "Myeloperoxidase activity (a measure of neutrophil migration)", "test": "Myeloperoxidase", "assay_type": "in vivo, mouse", "details": "for effect on MPO activity: 10 μM", "how_it_was_run": "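Jejunum or colon of wild-type and PepT1 knockout mice perfused in situ with Krebs–Ringer buffer (jejunum 0.067, colon 0.1 mL/min) for 30 min. Then 10 μM test compound, ± 50 mM GlyGly, for 4 h. MPO by o-dianisidine/H2O2 oxidation at pH 6.0, A460 over 2 min, reported as IU/g wet tissue. n = 5, mean ± SE, ANOVA/Tukey.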"}, "PepT1 [7]": {"biological_target": "T1, PepT1", "test": "In situ single-pass jejunal perfusion of [3H]fMet-Leu-Phe", "assay_type": "in vivo"}, "[8]": {"details": "50 mM inhibitor, jejunal perfusion, PepT1 knockout mice"}, "[9]": {"details": "50 mM inhibitor, jejunal perfusion, wild-type mice"}}, "note": "Peptide text beside a SMILES is read from it.", "data": [{"smiles": "CSCC[C@H](NC=O)C(=O)N[C@@H](CC(C)C)C(=O)N[C@@H](Cc1ccccc1)C(=O)O", "note": "[fMet-Leu-Phe, N-formyl-methionyl-leucyl-phenylalanine]", "values": [{"measurement": "hydrolysis in intestinal segments", "setting": "[1]; duodenum and jejunum", "value": "substantial hydrolysis"}, {"measurement": "hydrolysis in intestinal segments", "setting": "[1]; ileum and colon", "value": "only minor hydrolysis"}, {"measurement": "intact tripeptide in portal vein", "setting": "[2]", "value": "no intact tripeptide was found"}, {"measurement": "Vmax of hydrolysis", "setting": "[3]; PepT1 knockout mice", "value": "3.3 ± 0.1", "unit": "nmol/mg/min"}, {"measurement": "Vmax of hydrolysis", "setting": "[3]; wild-type mice", "value": "3.2 ± 0.2", "unit": "nmol/mg/min"}, {"measurement": "effective permeability in PepT1 knockout versus wild-type mice", "setting": "PepT1 [4]", "value": "did not differ between the two genotypes"}, {"measurement": "residual permeability in PepT1 knockout relative to wild-type mice", "setting": "PepT1 [5]; duodenal, jejunal and ileal segments, on average", "value": "~10", "unit": "%"}, {"measurement": "effective permeability in PepT1 knockout versus wild-type mice", "setting": "PepT1 [5]; duodenum, jejunum and ileum, 0.1 μM", "value": "considerably lower"}, {"measurement": "effect on MPO activity", "setting": "[6]; colon, wild-type and PepT1 null mice, 4 h", "value": "without change"}, {"measurement": "effect on MPO activity", "setting": "[6]; jejunum, PepT1 knockout mice, 4 h", "value": "no effect"}, {"measurement": "increase in MPO activity", "setting": "[6]; jejunum, wild-type mice, 4 h perfusion of 10 μM fMet-Leu-Phe", "value": "about 2 fold"}]}, {"smiles": "NCC(=O)NCC(=O)O", "note": "[GlyGly, glycylglycine] (H-Gly-Gly-OH)", "values": [{"measurement": "effect of coperfused dipeptide on fMet-Leu-Phe-induced MPO activity", "setting": "[6]; jejunum, wild-type mice, 10 μM fMet-Leu-Phe + 50 mM GlyGly, 4 h", "value": "returned to control values"}]}, {"smiles": "N[C@@H](Cc1c[nH]cn1)C(=O)O", "note": "[L-histidine]", "values": [{"measurement": "effect of inhibitor on permeability of fMet-Leu-Phe", "setting": "PepT1 [7]; [8]", "value": "no effect"}, {"measurement": "effect of inhibitor on permeability of fMet-Leu-Phe", "setting": "PepT1 [7]; [9]", "value": "no effect"}]}, {"smiles": "NCC(=O)N1CCC[C@H]1C(=O)O", "note": "[GlyPro, glycylproline] (H-Gly-Pro-OH)", "values": [{"measurement": "Ki", "setting": "PepT1 [7]", "value": 100, "unit": "mM"}, {"measurement": "reduction of fMet-Leu-Phe uptake by inhibitor", "setting": "PepT1 [7]; 50 mM inhibitor, 0.1 μM [3H]fMet-Leu-Phe, jejunal perfusion, wild-type mice", "value": 33, "unit": "%"}, {"measurement": "effect of inhibitor on permeability of fMet-Leu-Phe", "setting": "PepT1 [7]; [8]", "value": "but not in PepT1 knockout animals"}, {"measurement": "effect of inhibitor on permeability of fMet-Leu-Phe", "setting": "PepT1 [7]; [9]", "value": "significantly reduced"}]}]}
